Results published in ChEMBL document CHEMBL3774373, “Activity and Predicted Nephrotoxicity of Synthetic Antibiotics Based on Polymyxin B” (J Med Chem, 2016).
Converted amounts (≈) assume the structure as drawn. Bridge positions count the residues as written; N and C are the ends. Square brackets hold non-standard residues; d marks the D form. Peptide text beside a SMILES is read from it. * marks the point of attachment. dBip = N[C@H](Cc1ccc(-c2ccccc2)cc1)C(=O)O; Phe(4-NH2) = Nc1ccc(C[C@H](N)C(=O)O)cc1; dGly(nOct) = CCCCCCCC[C@@H](N)C(=O)O; Gly(octyl) = CCCCCCCC[C@H](N)C(=O)O; Octanoyl = CCCCCCCC(=O)*; Dab = NCC[C@H](N)C(=O)O

Key:
Pseudomonas aeruginosa [1] = test: Antibacterial activity against Pseudomonas aeruginosa ATCC 27853 after 18 hrs by 2 fold serial dilution method; format: functional
In short: (§1)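 Overnight cultures in nutrient or Mueller Hinton broth at 37 °C with shaking, diluted 50-fold into fresh MHB and grown 1.5–3 h to mid-log. Inoculum 5×10^5 CFU/mL in 2-fold serial dilutions, final range 32 to 0.015 μg/mL. MIC read visually after 18 h at 37 °C as the lowest concentration with no visible growth.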

Acinetobacter baumannii [2] = test: Antibacterial activity against Acinetobacter baumannii ATCC 19606 after 18 hrs by 2 fold serial dilution method; format: functional; in short: as §1
Pseudomonas aeruginosa [3] = test: Antibacterial activity against clinical isolate polymyxin resistant Pseudomonas aeruginosa PA9704 after 18 hrs by 2 fold serial dilution method; format: functional
In short: (§2)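 Polymyxin-resistant clinical isolates were grown overnight at 37 °C in NB or MHB with shaking, diluted 50-fold in MHB and grown 1.5–3 h to mid-log phase. The inoculum was 5×10^5 CFU/mL. Compounds were 2-fold broth serial dilutions, final 32 to 0.015 μg/mL; the polymyxin controls ran 128–0.06 μg/mL. The MIC was the lowest concentration with no visible growth after 18 h at 37 °C.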

Klebsiella pneumoniae [4] = test: Antibacterial activity against clinical isolate carbapenem and polymyxin resistant Klebsiella pneumoniae 138-16357-20362 after 18 hrs by 2 fold serial dilution method; format: functional; in short: as §2
Staphylococcus aureus = test: microbe, parasite or virus in culture; conditions: ATCC 25923, 18 h
Escherichia coli = test: Antibacterial activity against Escherichia coli ATCC 25922 after 18 hrs by 2 fold serial dilution method; format: functional; in short: as §1
Acinetobacter baumannii [5] = test: Antibacterial activity against clinical isolate carbapenem and polymyxin resistant Acinetobacter baumannii Ptyela 100734512:2 after 18 hrs by 2 fold serial dilution method; format: functional; in short: as §2
Pseudomonas aeruginosa [6] = test: Antibacterial activity against clinical isolate polymyxin resistant Pseudomonas aeruginosa FADDI-PA070 after 18 hrs by 2 fold serial dilution method; format: functional; in short: as §2
Klebsiella pneumoniae [7] = test: Antibacterial activity against Klebsiella pneumoniae ATCC BAA-2146 expressing NDM-1 after 18 hrs by 2 fold serial dilution method; format: functional
In short: (§3)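 Overnight cultures at 37 °C in nutrient or Mueller Hinton broth with shaking were diluted 50-fold in MHB and grown 1.5–3 h to mid-log phase. The inoculum was 5×10^5 CFU/mL in MHB. Compounds were 2-fold serially diluted, final 32 to 0.015 μg/mL. After 18 h at 37 °C, the MIC was read visually as the lowest concentration with no visible growth.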

Klebsiella pneumoniae [8] = test: Antibacterial activity against clinical isolate carbapenem and polymyxin resistant Klebsiella pneumoniae Koprana 100650661:1 after 18 hrs by 2 fold serial dilution method; format: functional; in short: as §2
Klebsiella pneumoniae [9] = test: Antibacterial activity against Klebsiella pneumoniae ATCC 13883 after 18 hrs by 2 fold serial dilution method; format: functional; in short: as §1
Klebsiella pneumoniae [10] = test: Antibacterial activity against multidrug resistant Klebsiella pneumoniae ATCC 700603 after 18 hrs by 2 fold serial dilution method; format: functional; in short: as §3
[11] = Cytotoxicity against human HepG2 cells after 24 hrs by resazurin assay; format: cell-based; conditions: HepG2 cells
[12] = Klebsiella pneumoniae, 700603, 18 h

Compound	MIC (Pseudomonas aeruginosa [1]; ATCC 27853, 18 h) [µg/mL]	MIC (Acinetobacter baumannii [2]; ATCC 19606, 18 h) [µg/mL]	MIC (Pseudomonas aeruginosa [3]; PA9704, 18 h) [µg/mL]	MIC (Klebsiella pneumoniae [4]; 138-16357-20362, 18 h) [µg/mL]	MIC (Staphylococcus aureus) [µg/mL]	MIC (Escherichia coli; ATCC 25922, 18 h) [µg/mL]	MIC (Acinetobacter baumannii [5]; Ptyela 100734512:2, 18 h) [µg/mL]	MIC (Pseudomonas aeruginosa [6]; FADDI-PA070, 18 h) [µg/mL]	MIC (Klebsiella pneumoniae [7]; ATCC BAA-2146, 18 h) [µg/mL]	MIC (Klebsiella pneumoniae [8]; Koprana 100650661:1, 18 h) [µg/mL]	MIC (Klebsiella pneumoniae [9]; ATCC 13883, 18 h) [µg/mL]	MIC (Klebsiella pneumoniae [10]; [12]) [µg/mL]	CC50 at 24 h [11] [µM]	other results
CCCCCCCC(=O)N[C@@H](CCN)C(=O)N[C@H](C(=O)N[C@@H](CCN)C(=O)N[C@H]1CCNC(=O)[C@H]([C@@H](C)O)NC(=O)[C@H](CCN)NC(=O)[C@H](CCNC(=O)[C@@H](N)CCCNC(=N)N)NC(=O)[C@H](CC(C)C)NC(=O)[C@@H](Cc2ccccc2)NC(=O)[C@H](CCN)NC1=O)[C@@H](C)O	2 (≈ 1.49 µM)	4 (≈ 2.97 µM)	> 32	> 32	> 32	0.5 (≈ 0.372 µM)	> 32	> 32	1 (≈ 0.743 µM)	> 32	4 (≈ 2.97 µM)	0.5 (≈ 0.372 µM)	–	–
CCCCCCCC(=O)N[C@@H](CCN)C(=O)N[C@H](C(=O)N[C@@H](CCN)C(=O)N[C@H]1CCNC(=O)[C@H]([C@@H](C)O)NC(=O)[C@H](CCN)NC(=O)[C@H](Cc2ccc(N)cc2)NC(=O)[C@H](CC(C)C)NC(=O)[C@@H](Cc2ccccc2)NC(=O)[C@H](CCN)NC1=O)[C@@H](C)O	8 (≈ 6.39 µM)	4 (≈ 3.2 µM)	> 32	> 32	> 32	0.5 (≈ 0.4 µM)	> 32	32 (≈ 25.6 µM)	2 (≈ 1.6 µM)	> 32	8 (≈ 6.39 µM)	1 (≈ 0.799 µM)	–	–
CCCCCCCC(=O)N[C@@H](CCN)C(=O)N[C@H](C(=O)N[C@@H](CCN)C(=O)N[C@H]1CCNC(=O)[C@H]([C@@H](C)O)NC(=O)[C@H](CCN)NC(=O)[C@H](CCCNC(=N)N)NC(=O)[C@H](CC(C)C)NC(=O)[C@@H](Cc2ccccc2)NC(=O)[C@H](CCN)NC1=O)[C@@H](C)O	1 (≈ 0.803 µM)	0.5 (≈ 0.401 µM)	> 32	> 32	> 32	0.25 (≈ 0.201 µM)	32 (≈ 25.7 µM)	32 (≈ 25.7 µM)	0.5 (≈ 0.401 µM)	> 32	4 (≈ 3.21 µM)	0.5 (≈ 0.401 µM)	–	–
CN[C@@H](CC(C)C)C(=O)N[C@H]1C(=O)N[C@@H](CC(N)=O)C(=O)N[C@H]2C(=O)N[C@H]3C(=O)N[C@H](C(=O)N[C@@H](C(=O)O)c4cc(O)cc(O)c4-c4cc3ccc4O)[C@H](O)c3ccc(c(Cl)c3)Oc3cc2cc(c3O[C@H]2O[C@@H](CO)[C@H](O)[C@@H](O)[C@@H]2O[C@@H]2C[C@@](C)(N)[C@@H](O)[C@@H](C)O2)Oc2ccc(cc2Cl)[C@H]1O	–	–	–	–	–	–	–	–	–	–	–	–	> 300	–
CCCCCCCC(=O)NCC(=O)N[C@@H](CCN)C(=O)N[C@H](C(=O)N[C@H]1CCNC(=O)[C@H]([C@@H](C)O)NC(=O)[C@H](CCN)NC(=O)[C@H](CCN)NC(=O)[C@H](CC(C)C)NC(=O)[C@@H](Cc2ccccc2)NC(=O)[C@H](CCN)NC1=O)[C@@H](C)O (Octanoyl-G[Dab]T[Dab][Dab][dF]L[Dab][Dab]T; lactam 4-C)	2 (≈ 1.74 µM)	> 32	> 32	> 32	> 32	16 (≈ 14 µM)	> 32	> 32	16 (≈ 14 µM)	> 32	32 (≈ 27.9 µM)	8 (≈ 6.98 µM)	> 300	–
CCCCCCCC(=O)N[C@@H](CCN)C(=O)N[C@H](C(=O)N[C@@H](CCN)C(=O)N[C@H]1CCNC(=O)[C@H]([C@@H](C)O)NC(=O)[C@H](CCN)NC(=O)[C@H](CCN)NC(=O)[C@H](CC(C)C)NC(=O)[C@@H](Cc2ccccc2)NC(=O)[C@H](CCCNC(=N)N)NC1=O)[C@@H](C)O (Octanoyl-[Dab]T[Dab][Dab]R[dF]L[Dab][Dab]T; lactam 4-C)	32 (≈ 25.7 µM)	> 32	> 32	> 32	> 32	16 (≈ 12.8 µM)	> 32	> 32	32 (≈ 25.7 µM)	> 32	> 32	32 (≈ 25.7 µM)	> 300	–
CCCCCCCC(=O)N[C@@H](CCN)C(=O)N[C@H](C(=O)N[C@@H](CCN)C(=O)N[C@H]1CCNC(=O)[C@H]([C@@H](C)O)NC(=O)[C@H](CCN)NC(=O)[C@H](CCN)NC(=O)[C@H](CC(C)C)NC(=O)[C@@H](Cc2ccccc2)NC(=O)[C@H](CCNC(=O)[C@@H](N)CCCNC(=N)N)NC1=O)[C@@H](C)O (Octanoyl-[Dab]T[Dab][Dab][Dab](Arg)[dF]L[Dab][Dab]T; lactam 4-C)	32 (≈ 23.8 µM)	32 (≈ 23.8 µM)	> 32	> 32	> 32	32 (≈ 23.8 µM)	> 32	> 32	16 (≈ 11.9 µM)	> 32	32 (≈ 23.8 µM)	16 (≈ 11.9 µM)	> 300	–
CCCCCCCC(=O)N[C@@H](CCN)C(=O)N[C@H](C(=O)N[C@@H](CCN)C(=O)N[C@H]1CCNC(=O)[C@H]([C@@H](C)O)NC(=O)[C@H](CCN)NC(=O)[C@H](CCN)NC(=O)[C@H](CC(C)C)NC(=O)[C@@H](Cc2ccccc2)NC(=O)[C@H](CCNC(=O)[C@@H](N)CCC(=O)O)NC1=O)[C@@H](C)O (Octanoyl-[Dab]T[Dab][Dab][Dab](Glu)[dF]L[Dab][Dab]T; lactam 4-C)	> 32	> 32	> 32	> 32	> 32	> 32	> 32	> 32	32 (≈ 24.3 µM)	> 32	> 32	> 32	> 300	–
CCCCCCCC(=O)N[C@@H](CCN)C(=O)N[C@H](C(=O)N[C@@H](CCN)C(=O)N[C@H]1CCNC(=O)[C@H]([C@@H](C)O)NC(=O)[C@H](CCN)NC(=O)[C@H](CCN)NC(=O)[C@H](CC(C)C)NC(=O)[C@@H](Cc2ccc(-c3ccccc3)cc2)NC(=O)[C@H](CCN)NC1=O)[C@@H](C)O (Octanoyl-[Dab]T[Dab][Dab][Dab][dBip]L[Dab][Dab]T; lactam 4-C)	1 (≈ 0.79 µM)	0.5 (≈ 0.395 µM)	16 (≈ 12.6 µM)	32 (≈ 25.3 µM)	8 (≈ 6.32 µM)	1 (≈ 0.79 µM)	8 (≈ 6.32 µM)	16 (≈ 12.6 µM)	1 (≈ 0.79 µM)	32 (≈ 25.3 µM)	4 (≈ 3.16 µM)	2 (≈ 1.58 µM)	119	–
CCCCCCCC[C@@H]1NC(=O)[C@@H](Cc2ccccc2)NC(=O)[C@H](CCN)NC(=O)[C@@H](NC(=O)[C@H](CCN)NC(=O)[C@@H](NC(=O)[C@H](CCN)NC(=O)CCCCCCC)[C@@H](C)O)CCNC(=O)[C@H]([C@@H](C)O)NC(=O)[C@H](CCN)NC(=O)[C@H](CCN)NC1=O (Octanoyl-[Dab]T[Dab][Dab][Dab][dF][Gly(octyl)][Dab][Dab]T; lactam 4-C)	1 (≈ 0.803 µM)	2 (≈ 1.61 µM)	–	–	–	–	–	–	–	–	4 (≈ 3.21 µM)	–	–	–
CCCCCCCC[C@H]1NC(=O)[C@H](CCN)NC(=O)[C@@H](NC(=O)[C@H](CCN)NC(=O)[C@@H](NC(=O)[C@H](CCN)NC(=O)CCCCCCC)[C@@H](C)O)CCNC(=O)[C@H]([C@@H](C)O)NC(=O)[C@H](CCN)NC(=O)[C@H](CCN)NC(=O)[C@H](CC(C)C)NC1=O (Octanoyl-[Dab]T[Dab][Dab][Dab][dGly(nOct)]L[Dab][Dab]T; lactam 4-C)	4 (≈ 3.3 µM)	1 (≈ 0.825 µM)	–	–	–	–	–	–	–	–	1 (≈ 0.825 µM)	–	–	–
CCCCCCCC(=O)N[C@@H](CCN)C(=O)N[C@H](C(=O)N[C@@H](CCN)C(=O)N[C@H]1CCNC(=O)[C@H]([C@@H](C)O)NC(=O)[C@H](CCN)NC(=O)[C@H](CCN)NC(=O)[C@H](CC(C)C)NC(=O)[C@@H](Cc2ccccc2)NC(=O)[C@H](Cc2ccc(N)cc2)NC1=O)[C@@H](C)O (Octanoyl-[Dab]T[Dab][Dab][Phe(4-NH2)][dF]L[Dab][Dab]T; lactam 4-C)	> 32	> 32	> 32	> 32	> 32	> 32	> 32	> 32	–	> 32	> 32	> 32	> 300	–
GENTAMICIN	–	–	–	–	–	–	–	–	–	–	–	–	–	MIC (Pseudomonas aeruginosa [1]): 1 µg/mL; MIC (Acinetobacter baumannii [2]): 32 µg/mL; MIC (Pseudomonas aeruginosa [3]): > 32 µg/mL; MIC (Klebsiella pneumoniae [4]): 1 µg/mL; MIC (Escherichia coli): 0.25 µg/mL; MIC (Acinetobacter baumannii [5]): > 32 µg/mL; MIC (Pseudomonas aeruginosa [6]): 32 µg/mL; MIC (Klebsiella pneumoniae [7]): > 32 µg/mL; MIC (Klebsiella pneumoniae [8]): > 32 µg/mL; MIC (Klebsiella pneumoniae [9]): 0.25 µg/mL; MIC (Klebsiella pneumoniae [10]): 8 µg/mL
